Activity calls are given as the source filed them. No cut-off for these calls is given here.
Columns and labels:
[1] = target: Transcriptional coactivator YAP1 (Homo sapiens) (UniProt P46937); test: Induction of YAP1 phosphorylation at S127 residue in human H322 cells harboring SMARCA4 mutant at 0.1 uM incubated for 96 hrs by immunoblot analysis; format: cell-based; conditions: filed as activator
[2] = Antitumor activity against human NCI-H2023 cells harboring SMARCA4 mutant xenografted in female athymic nude mouse assessed as tumor growth inhibition at 5 mg/kg, po administered once daily via gavage for 19 days relative to control; format: functional; conditions: NCI-H2023, 456 h, time 19 day, read-out: TGI
How it was run: (§1)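 Cells (H1568 2 × 10^6, H2023 10 × 10^6, HCC515 5 × 10^6) in PBS:Matrigel 1:1, 200 μL, injected subcutaneously into flanks of 6–8-week-old females. Randomized at mean tumor volume 60 mm3 (H1568) or <200 mm3 (others). Dosed in 0.5% methylcellulose + 0.2–1% Tween-80, sonicated on ice. Caliper tumor volume and body weight tracked, mean ± SEM.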

HCC515 = test: Antitumor activity against human HCC515 cells harboring SMARCA4 mutant xenografted in female athymic nude mouse assessed as tumor growth inhibition at 5 mg/kg, po administered once daily via gavage for 19 days relative to control; format: functional; conditions: HCC515, 456 h, time 19 day, read-out: TGI; how it was run: as §1
NCI-H2030 = test: Antitumor activity against human NCI-H2030 cells harboring SMARCA4 mutant xenografted in female athymic nude mouse assessed as tumor growth inhibition at 5 mg/kg, po administered once daily via gavage for 17 days relative to control; format: functional; conditions: NCI-H2030, 408 h, time 17 day, read-out: TGI
How it was run: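 10 × 10^6 H2030 cells in PBS:Matrigel 1:1, 200 μL, injected subcutaneously into flanks of 6–8-week-old females. Randomized at mean tumor volume <200 mm3. Oral gavage once daily in 10% DMSO, 40% PEG300, 1% Tween-80, 49% saline. Caliper tumor volume and body weight monitored, mean ± SEM.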

[3] = In vivo PROTAC activity at CRBN/SMARCA2 in female athymic nude mouse xenografted with human NCI-H2023 cells harboring SMARCA4 mutant assessed as SMARCA2 degradation at 5 mg/kg, po administered once daily via gavage for 19 days by Western blotting analysis relative to control; format: functional; conditions: time 19 day
How it was run: (§2)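 Female nude mice aged 6–8 weeks carried subcutaneous flank xenografts in PBS/Matrigel 1:1: H2023 at 10 × 10^6 cells or HCC515 at 5 × 10^6 cells. Randomised below 200 mm3. 5 mg/kg or vehicle given by oral gavage once daily for 19 days in 0.5% methylcellulose with Tween-80 (0.2% for H2023, 1% for HCC515). Tumours collected 24 h after dosing. SMARCA2 measured by Western blot against β-actin, relative to vehicle.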

[4] = In vivo PROTAC activity at CRBN/SMARCA2 in female athymic nude mouse xenografted with human HCC515 cells harboring SMARCA4 mutant assessed as SMARCA2 degradation at 5 mg/kg, po administered once daily via gavage for 19 days by Western blotting analysis relative to control; format: functional; conditions: time 19 day; how it was run: as §2
[5] = target: Transcriptional coactivator YAP1 (Homo sapiens) (UniProt P46937); test: Induction of YAP1 phosphorylation at S109 residue in human H322 cells harboring SMARCA4 mutant at 1 uM incubated for 96 hrs by immunoblot analysis; format: cell-based; conditions: filed as activator
[6] = Drug metabolism in mouse liver microsomes assessed as Mono-oxygenation and hydrogenation mediated M1 metabolite formation at 10 uM incubated for 60 mins by LC-UV-HRMS analysis; format: ADME, Microsome; conditions: 1 h
How it was run: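 Compound at 10 μM incubated with mouse liver microsomes at 37 °C for 60 min. Metabolites detected by LC-UV-HRMS, structures proposed from MS and MS2 data, and each metabolite given as a percentage.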

[7] = Toxicity in female athymic nude mouse xenografted with human NCI-H1568 cells harboring SMARCA4 mutant assessed as change in body weight at 40 mg/kg, po administered once daily via gavage for 13 days relative to control; format: organism-based; conditions: in vivo, 312 h, time 13 day; how it was run: as §1
[8] = Drug concentration in CRBN I391V mutant mouse plasma at 10 mg/kg, po administered once daily for 3 days and measured at 24 hrs post last dose; format: ADME, organism-based; conditions: time 3 day
How it was run: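 Oral dosing once daily for 3 days: 5–80 mg/kg in C57BL/6 mice, 10–80 mg/kg in CrbnI391V mice. Euthanized 24 h after last dose. Plasma drug level measured. Spleen SMARCA2 by Western blot against actin loading control, relative to vehicle.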

[9] = Toxicity in immunocompromised mouse xenografted with human NCI-H1568 cells assessed as drug tolerance at 80 mg/kg, administered once daily for 21 days; format: organism-based; conditions: in vivo, 504 h, time 21 day

Transcriptional coactivator YAP1 (Homo sapiens), sequence (P46937 whole entry): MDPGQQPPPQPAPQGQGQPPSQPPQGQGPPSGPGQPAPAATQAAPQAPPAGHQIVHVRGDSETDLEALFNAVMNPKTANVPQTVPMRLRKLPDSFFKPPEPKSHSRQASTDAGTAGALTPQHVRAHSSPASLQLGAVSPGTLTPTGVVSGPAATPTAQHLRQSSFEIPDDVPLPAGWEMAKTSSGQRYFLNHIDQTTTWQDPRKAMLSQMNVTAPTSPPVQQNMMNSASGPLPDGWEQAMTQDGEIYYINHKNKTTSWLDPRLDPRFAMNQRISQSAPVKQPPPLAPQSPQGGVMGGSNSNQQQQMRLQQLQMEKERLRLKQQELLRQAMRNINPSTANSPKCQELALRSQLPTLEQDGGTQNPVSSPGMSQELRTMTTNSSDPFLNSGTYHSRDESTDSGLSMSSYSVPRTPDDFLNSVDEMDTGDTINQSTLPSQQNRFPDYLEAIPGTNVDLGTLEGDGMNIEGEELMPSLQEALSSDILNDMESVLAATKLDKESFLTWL

Row | Structure (SMILES) | Activity [1] | inhibition in vivo at 5 mg/kg [2] | inhibition in vivo at 5 mg/kg (HCC515) | inhibition in vivo at 5 mg/kg (NCI-H2030) | Activity [3] | Activity [4] | Activity [5] | Drug metabolism [6] | Activity [7] | concentration at 72 h [8] | Activity [9]
1 | Nc1nnc(-c2ccccc2O)cc1N1CCN(Cc2ccc(N3CCN(CCOc4cccc5c4C(=O)N(C4CCC(=O)NC4=O)C5=O)CC3)c(F)c2)CC1 (stereo unspecified) | Active | 62.5% | 48.8% | 93.4% | 76% | 96% | – | – | – | – | –
2 | Nc1nnc(-c2ccccc2O)cc1N1CCN(Cc2ccc(N3CCC(CN4CCN(c5ccc6c(c5)C(=O)N(C5CCC(=O)NC5=O)C6=O)CC4)CC3)c(F)c2)CC1 (stereo unspecified) | – | – | – | – | – | – | Active | metabolite_detected | < 10% | 1000 nM | Non-toxic
